Measurements as given in ChEMBL document CHEMBL1759832, “Discovery of torezolid as a novel 5-hydroxymethyl-oxazolidinone antibacterial agent” (Eur J Med Chem, 2011).
In brackets after ≈: the same amount, converted by molar mass.

Columns and labels:
Staphylococcus aureus [1] = assay: Antibacterial activity against methicillin-susceptible Staphylococcus aureus Smith infected po dosed ICR mouse assessed as protection against mouse mortality administered 1 hr after infection measured up to 7 days; assay type: functional
Method in brief: (§1)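 Male outbred ICR mice (4-week-old, 18-20 g) infected intraperitoneally with S. aureus Smith, 2.9 × 10⁷ CFU/mouse in 5% mucin. Compounds given orally or intravenously 1 h after infection, eight mice per group. Mortality followed for 7 days. ED50 taken as the dose protecting 50% of infected mice from death.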

Staphylococcus aureus [2] = assay: Antibacterial activity against methicillin-resistant Staphylococcus aureus by agar dilution method; assay type: functional
Method in brief: (§2)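 MIC by CLSI agar dilution on Mueller-Hinton agar for S. aureus (MSSA, MRSA) and Enterococcus faecium (VRE).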

Enterococcus = assay: Antibacterial activity against vancomycin-resistant Enterococcus by agar dilution method; assay type: functional; method in brief: as §2
Staphylococcus aureus [3] = assay: Antibacterial activity against methicillin-susceptible Staphylococcus aureus by agar dilution method; assay type: functional; method in brief: as §2
Haemophilus influenzae = assay: Antibacterial activity against Haemophilus influenzae by agar dilution method; assay type: functional
Method in brief: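 CLSI agar dilution; Haemophilus test medium used for H. influenzae; read-out MIC.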

[4] = Chemical stability of compound in distilled water assessed as compound remaining at pH 5 at 100 ug/ml after 8 hrs; assay type: physicochemical; details: buffer, pH 5, 8 h
[5] = Aqueous solubility of compound in distilled water; assay type: physicochemical
Method in brief: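 Water added stepwise with repeated vortexing until solution turned transparent; solubility = amount dissolved divided by total distilled water volume in the final clear solution; triplicate, averaged.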

[6] = Chemical stability of compound in distilled water assessed as compound remaining at 100 ug/ml after 8 hrs; assay type: physicochemical
[7] = Chemical stability of compound in distilled water assessed as compound remaining at pH 7 at 100 ug/ml after 8 hrs; assay type: physicochemical; details: buffer, pH 7, 8 h
[8] = Chemical stability of compound in distilled water assessed as compound remaining at pH 3 at 100 ug/ml after 8 hrs; assay type: physicochemical; details: buffer, pH 3, 8 h
[9] = Volume of distribution at steady state in ICR mouse at 10 mg/kg, iv by LC/MS/MS analysis; assay type: ADME, organism-based; design: dose 10 mg/kg, route intravenous; details: in vivo, read-out: Vdss
Method in brief: (§3)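 Single 10 mg/kg dose given orally by feeding tube or iv via tail vein to male ICR mice (4-week-old, 18-20 g). Plasma acidified with 1 N HCl, stored at -70 °C, analysed by LC/MS/MS. Parameters from mean plasma concentrations. For prodrug dosing, values are based on the active parent detected.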

[10] = Cmax in ICR mouse at 10 mg/kg, po by LC/MS/MS analysis; assay type: ADME, organism-based; design: dose 10 mg/kg, route oral; details: in vivo; method in brief: as §3
[11] = Half life in ICR mouse at 10 mg/kg, po by LC/MS/MS analysis; assay type: ADME, organism-based; design: dose 10 mg/kg, route oral; details: in vivo; method in brief: as §3
[12] = Tmax in ICR mouse at 10 mg/kg, po by LC/MS/MS analysis; assay type: ADME, organism-based; design: dose 10 mg/kg, route oral; details: in vivo; method in brief: as §3
[13] = AUC in ICR mouse at 10 mg/kg, iv by LC/MS/MS analysis; assay type: ADME, organism-based; design: dose 10 mg/kg, route intravenous; details: plasma; method in brief: as §3
[14] = Oral bioavailability in ICR mouse at 10 mg/kg by LC/MS/MS analysis; assay type: ADME, organism-based; details: in vivo; method in brief: as §3
[15] = Half life in ICR mouse at 10 mg/kg, iv by LC/MS/MS analysis; assay type: ADME, organism-based; design: dose 10 mg/kg, route intravenous; details: in vivo; method in brief: as §3
[16] = AUC in ICR mouse at 10 mg/kg, po by LC/MS/MS analysis; assay type: ADME, organism-based; design: dose 10 mg/kg, route oral; details: plasma; method in brief: as §3
[17] = Clearance in ICR mouse at 10 mg/kg, iv by LC/MS/MS analysis; assay type: ADME, organism-based; design: dose 10 mg/kg, route intravenous; details: in vivo; method in brief: as §3
Staphylococcus aureus [18] = assay: Antibacterial activity against methicillin-resistant Staphylococcus aureus Smith infected iv dosed ICR mouse assessed as protection against mouse mortality administered 1 hr after infection measured up to 7 days; assay type: functional; method in brief: as §1
Staphylococcus aureus [19] = assay: Antibacterial activity against methicillin-sensitive Staphylococcus aureus Smith infected iv dosed ICR mouse assessed as protection against mouse mortality administered 1 hr after infection measured up to 7 days; assay type: functional; method in brief: as §1
Staphylococcus aureus [20] = assay: Antibacterial activity against methicillin-resistant Staphylococcus aureus Smith infected po dosed ICR mouse assessed as protection against mouse mortality administered 1 hr after infection measured up to 7 days; assay type: functional; method in brief: as §1
Staphylococcus aureus [21] = assay: Antibacterial activity against methicillin-sensitive Staphylococcus aureus Smith infected po dosed ICR mouse assessed as protection against mouse mortality administered 1 hr after infection measured up to 7 days; assay type: functional; method in brief: as §1
Streptococcus pneumoniae = assay: Antibacterial activity against penicillin-resistant Streptococcus pneumoniae by agar dilution method; assay type: functional

Stability [4] [%] | Stability [6] [%] | Stability [7] [%] | Stability [8] [%] | Compound | ED50 (Staphylococcus aureus [1]) [mg/kg] | MIC (Staphylococcus aureus [2]) [µg/mL] | MIC (Enterococcus) [µg/mL] | MIC (Staphylococcus aureus [3]) [µg/mL] | MIC (Haemophilus influenzae) [µg/mL] | further results
 |  |  |  | Cn1nnc(-c2ccc(-c3ccc(N4C[C@H](CNC(=O)CO)OC4=O)cc3F)cn2)n1 | > 30 | 1 (≈ 2.34 µM) | 0.25 (≈ 0.585 µM) | 1 (≈ 2.34 µM) |  | 
 |  |  |  | CNC[C@H]1CN(c2ccc(-c3ccc(-c4nnn(C)n4)nc3)c(F)c2)C(=O)O1 |  | 4 (≈ 10.4 µM) | 4 (≈ 10.4 µM) | 4 (≈ 10.4 µM) |  | 
 |  |  |  | COC[C@H]1CN(c2ccc(-c3ccc(-c4nnn(C)n4)nc3)c(F)c2)C(=O)O1 |  | 2 (≈ 5.2 µM) | 2 (≈ 5.2 µM) | 2 (≈ 5.2 µM) |  | 
 |  |  |  | Cn1nnc(-c2ccc(-c3ccc(N4C[C@H](Cn5ccnn5)OC4=O)cc3F)cn2)n1 | 5.74 | 0.25 (≈ 0.593 µM) | 0.125 (≈ 0.297 µM) | 0.25 (≈ 0.593 µM) | 2 (≈ 4.75 µM) | 
 |  |  |  | Cc1nnc(-c2ccc(-c3ccc(N4C[C@H](CO)OC4=O)cc3F)cn2)o1 | 4.2 | 0.5 (≈ 1.35 µM) | 0.5 (≈ 1.35 µM) | 0.5 (≈ 1.35 µM) | 4 (≈ 10.8 µM) | 
94.9 | 99.9 | 50.5 | 99.9 | Cl.Cn1nnc(-c2ccc(-c3ccc(N4C[C@H](COC(=O)CCN)OC4=O)cc3F)cn2)n1 |  |  |  |  |  | solubility [5]: 20.4 mg/mL
 |  |  |  | CN(C)CC1CN(c2ccc(-c3ccc(-c4nnn(C)n4)nc3)c(F)c2)C(=O)O1 (single isomer, unassigned) |  | 8 (≈ 20.1 µM) |  | 4 (≈ 10.1 µM) |  | 
 |  |  |  | Cn1nnc(-c2ccc(-c3ccc(N4C[C@H](CO)OC4=O)cc3F)cn2)n1 [TEDIZOLID] | 8.8 | 0.5 (≈ 1.35 µM) | 0.125 (≈ 0.338 µM) | 0.5 (≈ 1.35 µM) | 4 (≈ 10.8 µM) | Vd [9]: 0.512 L/kg; Cmax [10]: 4620 ng/mL; half-life [11]: 3.12 h; Tmax [12]: 2 h; AUC [13]: 103000 ng·h/mL; bioavailability [14]: 48.5%; half-life [15]: 3.49 h; AUC [16]: 49800 ng·h/mL; clearance [17]: 1.61 mL/min/kg
 |  |  |  | Cn1nnc(-c2ccc(-c3ccc(N4C[C@H](CF)OC4=O)cc3F)cn2)n1 |  | 1 (≈ 2.69 µM) | 1 (≈ 2.69 µM) | 1 (≈ 2.69 µM) | 64 (≈ 172 µM) | 
93.3 | 85.7 | 11.6 | 95.1 | Cl.Cn1nnc(-c2ccc(-c3ccc(N4C[C@H](COC(=O)CN)OC4=O)cc3F)cn2)n1 |  |  |  |  |  | 
 |  |  |  | Cn1nnc(-c2ccc(-c3ccc(N4C[C@H](COc5ccon5)OC4=O)cc3F)cn2)n1 | > 30 | 0.5 (≈ 1.14 µM) | 0.25 (≈ 0.572 µM) | 0.5 (≈ 1.14 µM) |  | 
 |  |  |  | Cc1nnc(-c2ccc(-c3ccc(N4C[C@H](COc5ccon5)OC4=O)cc3F)cn2)o1 | 6.5 | 1 (≈ 2.29 µM) | 0.5 (≈ 1.14 µM) | 1 (≈ 2.29 µM) | > 16 | 
 |  |  |  | Cn1nnc(-c2ccc(-c3ccc(N4C[C@H](Cn5cncn5)OC4=O)cc3F)cn2)n1 | > 30 | 2 (≈ 4.75 µM) | 1 (≈ 2.37 µM) | 2 (≈ 4.75 µM) |  | 
88.1 | 92.3 | 7.5 | 98 | C[C@H](N)C(=O)OC[C@H]1CN(c2ccc(-c3ccc(-c4nnn(C)n4)nc3)c(F)c2)C(=O)O1.Cl |  |  |  |  |  | solubility [5]: > 50 mg/mL
 |  |  |  | CC(=O)NC[C@H]1CN(c2ccc(N3CCOCC3)c(F)c2)C(=O)O1 [LINEZOLID] | 9.4 |  | 1 (≈ 2.96 µM) |  | 8 (≈ 23.7 µM) | ED50 (Staphylococcus aureus [18]): 12.9 mg/kg; ED50 (Staphylococcus aureus [19]): 29.1 mg/kg; ED50 (Staphylococcus aureus [20]): 15.6 mg/kg; ED50 (Staphylococcus aureus [21]): 21.4 mg/kg
92.7 | 79.5 | 8.1 | 86.6 | Cn1nnc(-c2ccc(-c3ccc(N4C[C@H](COC(=O)CN)OC4=O)cc3F)cn2)n1.O=C(O)C(F)(F)F |  |  |  |  |  | solubility [5]: 28 mg/mL
 |  |  |  | Cn1nnc(-c2ccc(-c3ccc(N4C[C@H](Cn5nccn5)OC4=O)cc3F)cn2)n1 |  | 16 (≈ 38 µM) | 16 (≈ 38 µM) | 16 (≈ 38 µM) |  | 
65.2 | 76.4 | 0.2 | 81.9 | Cn1nnc(-c2ccc(-c3ccc(N4C[C@H](COC(=O)[C@@H]5CCCN5)OC4=O)cc3F)cn2)n1.O=C(O)C(F)(F)F |  |  |  |  |  | solubility [5]: < 1.6 mg/mL
 |  |  |  | Cn1nnc(-c2ccc(-c3ccc(N4C[C@H](CNC(=O)c5ccco5)OC4=O)cc3F)cn2)n1 | > 30 | 1 (≈ 2.16 µM) | 0.5 (≈ 1.08 µM) | 1 (≈ 2.16 µM) | 16 (≈ 34.5 µM) | 
 |  |  |  | Cc1nnc(-c2ccc(-c3ccc(N4C[C@H](Cn5ccnn5)OC4=O)cc3F)cn2)o1 | > 30 | 0.25 (≈ 0.593 µM) | 0.125 (≈ 0.297 µM) | 0.25 (≈ 0.593 µM) | 2 (≈ 4.75 µM) | 
97.3 | 99.4 | 51.2 | 99.9 | CC(C)[C@H](N)C(=O)OC[C@H]1CN(c2ccc(-c3ccc(-c4nnn(C)n4)nc3)c(F)c2)C(=O)O1.O=C(O)C(F)(F)F |  |  |  |  |  | solubility [5]: 4.7 mg/mL
97.7 | 99.9 | 60.9 | 99.9 | CC(C)[C@H](N)C(=O)OC[C@H]1CN(c2ccc(-c3ccc(-c4nnn(C)n4)nc3)c(F)c2)C(=O)O1.Cl |  |  |  |  |  | 
99.5 | 96.9 | 94.9 | 99.6 | Cn1nnc(-c2ccc(-c3ccc(N4C[C@H](COC(=O)CCN)OC4=O)cc3F)cn2)n1.O=C(O)C(F)(F)F |  |  |  |  |  | solubility [5]: 2.6 mg/mL
 |  |  |  | CC(=O)NC[C@H]1CN(c2ccc(-c3ccc(-c4nnnn4C)nc3)c(F)c2)C(=O)O1 |  | 0.78 (≈ 1.9 µM) | 0.125 (≈ 0.304 µM) | 0.78 (≈ 1.9 µM) |  | MIC (Streptococcus pneumoniae): 0.39 µg/mL (≈ 0.948 µM)
87.8 | 90.7 | 6.3 | 97 | C[C@H](N)C(=O)OC[C@H]1CN(c2ccc(-c3ccc(-c4nnn(C)n4)nc3)c(F)c2)C(=O)O1.O=C(O)C(F)(F)F |  |  |  |  |  | solubility [5]: > 50 mg/mL
 |  |  |  | COCC(=O)NC[C@H]1CN(c2ccc(-c3ccc(-c4nnn(C)n4)nc3)c(F)c2)C(=O)O1 | 20.5 | 1 (≈ 2.27 µM) | 0.5 (≈ 1.13 µM) | 1 (≈ 2.27 µM) | 16 (≈ 36.2 µM) | 
 |  |  |  | Cn1nnc(-c2ccc(-c3ccc(N4C[C@H](CNC(=O)c5cccs5)OC4=O)cc3F)cn2)n1 | > 30 | 0.5 (≈ 1.04 µM) | 0.5 (≈ 1.04 µM) | 0.5 (≈ 1.04 µM) |  | 
